Calls of active or inactive are those of the source. The calls are words filed in the database; no cut-off is given here.
Assays:
[1] = system: MCF7; assay: Induction of apoptosis in human MCF7 cells assessed as downregulation of Mcl-1 expression level measured after 48 hrs by Western blot analysis; type: functional, cell-based; details: dose 0.05-0.5 µM
Procedure, shortened: (§1)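 MCF-7 cells (1 × 10^5 per flask) were treated at 0.05, 0.1 and 0.5 µM for 48 and 72 h; vehicle was 0.1% v/v ethanol. Lysis was in RIPA buffer with protease and phosphatase inhibitors. Equal protein (BCA) was run on 12% SDS-PAGE and blotted for Mcl-1, Bcl-2 and survivin, with GAPDH as loading control and ECL detection. Three independent experiments.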

[2] = system: MCF7; assay: Induction of apoptosis in human MCF7 cells assessed as downregulation of survivin expression level at 0.05 to 0.5 uM after 48 to 72 hrs by Western blot analysis; type: functional, cell-based; details: dose 0.05-0.5 µM, time 48-72 hrs; procedure, shortened: as §1
[3] = system: HT-29; assay: Antiangiogenic activity in human HT29 cells assessed as reduction in IL-1alpha secretion at 5 uM after 24 hrs by ELISA; type: functional, cell-based
Procedure, shortened: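 HT-29 cells at 5 x 10^4 per well, cultured 24 h and then exposed to 5 µM compound. Conditioned medium collected on ice and stored at -80 °C. Cytokines and angiogenic, vascular-injury and chemokine factors measured by multiplex panels with overnight supernatant incubation (Angiogenesis Panel 1 and Vascular Injury Panel 2 same day). Medium undiluted except 1:4 for Vascular Injury Panel 2. Secretion normalised to lysate protein by BCA.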

[4] = system: HT-29; assay: Induction of apoptosis in human HT29 cells assessed as cell apoptosis at 1 uM after 48 hrs by Annexin V-FITC and propidium iodide staining based flow cytometry; type: functional
Procedure, shortened: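 HT-29 cells were treated at 1 µM for 24, 48 and 72 h against an untreated control. Cells were stained with Annexin V in binding buffer (HEPES pH 7.4, NaCl, CaCl2) for 30 min on ice in the dark, washed, resuspended in PI-containing buffer and read at once by flow cytometry. Quadrants: early apoptotic, late apoptotic, necrotic (Annexin V−/PI+).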

[5] = molecular target: Tubulin (Homo sapiens) (UniProt P68371+Q9H4B7+P0DPH7+P68366+Q13509+Q71U36+P04350+Q3ZCM7+P07437+P68363+Q9BQE3+Q6PEY2+Q13885+Q9BVA1+Q9BUF5); assay: Induction of microtubule depolymerization in human MCF7 cells assessed as induction of spindle formation at 10 to 50 nM for 5 hrs by immunofluorescence staining based confocal microscopic analysis; type: cell-based; details: dose 10-50 nM
Procedure, shortened: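 MCF-7 cells were seeded at 1 × 10^5 cells/mL on chamber slides and treated at 0.01, 0.05 and 0.1 µM. Controls were vehicle (1% v/v ethanol), CA-4 (0.01 µM) and paclitaxel (1 µM). Cells were fixed and stained with anti-α-tubulin-FITC (DM1A) and Alexa Fluor 488, then counterstained with DAPI. Imaging was by confocal microscopy over three separate experiments.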

Activity [5]: Active
Compound: COc1ccc([C@H]2[C@H](O)C(=O)N2c2cc(OC)c(OC)c(OC)c2)cc1F
Activity [1]: Dose-dependent effect
Activity [2]: Active
Activity [3]: inactive
Activity [4]: 25%
